{"source": "ChEMBL document CHEMBL4257496", "about": "“Discovery and biological evaluation of N5-substituted 6,7-dioxo-6,7-dihydropteridine derivatives as potent Bruton's tyrosine kinase inhibitors” (Medchemcomm, 2018)", "key": {"[1]": {"target": "Epidermal growth factor receptor (Homo sapiens) (UniProt P00533)", "sequence (P00533 whole entry)": "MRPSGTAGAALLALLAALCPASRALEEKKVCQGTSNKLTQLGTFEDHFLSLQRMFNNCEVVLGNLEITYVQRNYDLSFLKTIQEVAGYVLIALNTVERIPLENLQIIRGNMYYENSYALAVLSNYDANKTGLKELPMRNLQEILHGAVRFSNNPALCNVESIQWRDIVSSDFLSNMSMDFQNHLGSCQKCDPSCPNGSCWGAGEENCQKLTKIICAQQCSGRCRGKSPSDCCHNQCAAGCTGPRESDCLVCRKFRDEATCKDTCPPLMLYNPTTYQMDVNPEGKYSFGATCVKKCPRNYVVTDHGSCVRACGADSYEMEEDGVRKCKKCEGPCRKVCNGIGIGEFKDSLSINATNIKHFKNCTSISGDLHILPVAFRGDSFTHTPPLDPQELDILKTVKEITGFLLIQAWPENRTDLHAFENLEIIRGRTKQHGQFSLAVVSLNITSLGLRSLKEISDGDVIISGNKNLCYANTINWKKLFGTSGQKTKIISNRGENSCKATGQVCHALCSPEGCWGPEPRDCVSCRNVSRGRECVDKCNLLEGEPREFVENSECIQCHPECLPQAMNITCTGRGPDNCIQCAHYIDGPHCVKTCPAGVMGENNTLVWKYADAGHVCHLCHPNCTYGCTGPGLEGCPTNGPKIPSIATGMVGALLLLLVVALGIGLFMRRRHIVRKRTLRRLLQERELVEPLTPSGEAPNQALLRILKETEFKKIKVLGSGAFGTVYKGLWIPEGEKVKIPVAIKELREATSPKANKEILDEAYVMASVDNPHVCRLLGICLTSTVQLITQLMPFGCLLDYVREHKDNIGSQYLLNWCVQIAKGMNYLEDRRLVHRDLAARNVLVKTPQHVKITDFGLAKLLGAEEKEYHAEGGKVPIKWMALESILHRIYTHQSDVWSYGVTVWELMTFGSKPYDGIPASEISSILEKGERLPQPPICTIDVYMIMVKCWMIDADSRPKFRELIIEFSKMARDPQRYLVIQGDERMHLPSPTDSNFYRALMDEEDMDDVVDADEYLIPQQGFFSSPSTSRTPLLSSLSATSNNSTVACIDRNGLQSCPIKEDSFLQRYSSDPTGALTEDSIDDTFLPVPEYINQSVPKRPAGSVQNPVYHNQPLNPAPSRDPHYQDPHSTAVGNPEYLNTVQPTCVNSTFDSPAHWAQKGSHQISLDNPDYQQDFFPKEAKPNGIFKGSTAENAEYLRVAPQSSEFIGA", "assay": "Inhibition of EGFR (unknown origin) at 100 nM using poly (4:1 Glu, Tyr) as substrate measured after 1 hr by ELISA", "in_short": "(§1)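 ELISA kinase assay. Poly(Glu,Tyr)4:1 substrate was precoated at 20 μg mL–1. Active kinase was incubated with compound in 50 mM HEPES pH 7.4, 20 mM MgCl2, 0.1 mM MnCl2, 0.2 mM Na3VO4, 1 mM DTT and 5 μM ATP at 37 °C for 1 h. Phosphotyrosine was detected with anti-phosphotyrosine PY99 and an HRP secondary antibody, developed with OPD, and absorbance was read at 492 nm.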"}, "[2]": {"target": "T1, Tyrosine-protein kinase BTK (Homo sapiens, UniProt Q06187)", "T1 sequence (Q06187 whole entry)": "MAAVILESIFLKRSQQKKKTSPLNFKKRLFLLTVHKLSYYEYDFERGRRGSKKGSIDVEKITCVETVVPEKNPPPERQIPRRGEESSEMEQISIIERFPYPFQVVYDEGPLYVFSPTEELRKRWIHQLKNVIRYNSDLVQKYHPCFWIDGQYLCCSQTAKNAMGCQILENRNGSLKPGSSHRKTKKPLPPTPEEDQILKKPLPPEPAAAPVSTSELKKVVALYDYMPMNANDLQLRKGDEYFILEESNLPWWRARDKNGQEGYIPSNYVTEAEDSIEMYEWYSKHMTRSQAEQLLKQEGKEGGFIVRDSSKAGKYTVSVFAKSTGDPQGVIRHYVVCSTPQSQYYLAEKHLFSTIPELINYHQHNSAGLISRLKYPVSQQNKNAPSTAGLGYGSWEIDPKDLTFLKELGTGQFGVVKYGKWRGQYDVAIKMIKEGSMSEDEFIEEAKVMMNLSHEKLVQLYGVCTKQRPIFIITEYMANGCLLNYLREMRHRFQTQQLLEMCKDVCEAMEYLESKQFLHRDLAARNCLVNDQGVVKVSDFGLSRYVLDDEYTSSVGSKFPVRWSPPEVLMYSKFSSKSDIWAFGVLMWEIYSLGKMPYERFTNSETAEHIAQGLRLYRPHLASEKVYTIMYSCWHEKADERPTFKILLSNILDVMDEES", "assay": "Inhibition of recombinant human full-length N-terminal His6-tagged BTK expressed in baculovirus infected Sf21insect cells using poly (4:1 Glu, Tyr) as substrate measured after 1 hr by ELISA"}, "[3]": {"target": "T2, Tyrosine-protein kinase ITK/TSK (Homo sapiens) (UniProt Q08881)", "T2 sequence (whole entry)": "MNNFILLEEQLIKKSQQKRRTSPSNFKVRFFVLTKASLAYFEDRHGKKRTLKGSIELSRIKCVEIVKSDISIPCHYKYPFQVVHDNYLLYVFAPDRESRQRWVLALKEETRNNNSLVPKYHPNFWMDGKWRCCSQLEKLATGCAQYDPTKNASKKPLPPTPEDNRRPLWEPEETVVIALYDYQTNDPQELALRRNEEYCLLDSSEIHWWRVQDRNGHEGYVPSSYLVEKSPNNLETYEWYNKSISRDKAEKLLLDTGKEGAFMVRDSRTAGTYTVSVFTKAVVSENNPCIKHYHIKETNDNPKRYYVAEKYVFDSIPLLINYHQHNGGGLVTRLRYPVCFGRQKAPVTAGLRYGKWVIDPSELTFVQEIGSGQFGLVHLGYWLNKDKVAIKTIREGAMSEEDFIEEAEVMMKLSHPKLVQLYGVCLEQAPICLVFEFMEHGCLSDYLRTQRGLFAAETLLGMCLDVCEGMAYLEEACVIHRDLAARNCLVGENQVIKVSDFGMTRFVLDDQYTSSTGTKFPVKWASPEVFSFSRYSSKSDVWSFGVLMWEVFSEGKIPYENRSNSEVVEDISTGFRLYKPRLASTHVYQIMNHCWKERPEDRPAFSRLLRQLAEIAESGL", "assay": "Inhibition of ITK (unknown origin) at 100 nM using poly (4:1 Glu, Tyr) as substrate measured after 1 hr by ELISA relative to control", "in_short": "as §1"}, "[4]": {"target": "Receptor tyrosine-protein kinase erbB-4 (Homo sapiens) (UniProt Q15303)", "sequence (Q15303 whole entry)": "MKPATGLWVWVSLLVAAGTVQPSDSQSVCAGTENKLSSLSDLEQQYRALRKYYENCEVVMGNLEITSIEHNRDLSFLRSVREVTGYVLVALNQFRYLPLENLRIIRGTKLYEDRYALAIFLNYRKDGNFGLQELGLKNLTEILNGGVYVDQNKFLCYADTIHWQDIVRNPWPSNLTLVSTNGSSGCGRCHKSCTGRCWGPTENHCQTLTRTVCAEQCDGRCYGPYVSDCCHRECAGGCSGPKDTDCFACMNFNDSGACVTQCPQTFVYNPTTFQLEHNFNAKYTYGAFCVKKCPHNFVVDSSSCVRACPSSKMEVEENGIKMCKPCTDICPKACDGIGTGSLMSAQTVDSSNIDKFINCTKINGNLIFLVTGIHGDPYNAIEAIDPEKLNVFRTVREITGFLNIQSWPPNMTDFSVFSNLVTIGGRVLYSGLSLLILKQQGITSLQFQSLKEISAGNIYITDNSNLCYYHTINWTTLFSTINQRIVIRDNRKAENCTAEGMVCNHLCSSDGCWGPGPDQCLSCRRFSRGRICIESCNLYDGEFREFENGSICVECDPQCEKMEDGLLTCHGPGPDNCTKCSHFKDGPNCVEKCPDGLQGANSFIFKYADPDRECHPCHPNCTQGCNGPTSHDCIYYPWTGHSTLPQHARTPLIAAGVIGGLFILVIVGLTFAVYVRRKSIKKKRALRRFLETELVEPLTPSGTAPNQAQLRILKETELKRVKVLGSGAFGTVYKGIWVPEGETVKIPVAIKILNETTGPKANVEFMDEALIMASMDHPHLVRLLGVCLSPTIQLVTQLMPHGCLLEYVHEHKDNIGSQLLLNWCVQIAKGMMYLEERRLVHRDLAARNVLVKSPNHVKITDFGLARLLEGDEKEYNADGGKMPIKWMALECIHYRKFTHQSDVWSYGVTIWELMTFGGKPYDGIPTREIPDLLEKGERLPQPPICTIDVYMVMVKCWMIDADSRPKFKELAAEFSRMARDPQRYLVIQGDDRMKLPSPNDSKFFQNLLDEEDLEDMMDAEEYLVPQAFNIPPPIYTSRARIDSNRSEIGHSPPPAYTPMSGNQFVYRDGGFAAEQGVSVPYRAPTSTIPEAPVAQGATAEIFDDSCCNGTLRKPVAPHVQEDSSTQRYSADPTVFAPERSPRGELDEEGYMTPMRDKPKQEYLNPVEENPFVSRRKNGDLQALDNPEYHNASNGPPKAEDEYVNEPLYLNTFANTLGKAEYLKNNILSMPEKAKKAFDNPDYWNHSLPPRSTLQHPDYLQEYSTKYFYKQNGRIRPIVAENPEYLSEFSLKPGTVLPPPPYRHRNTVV", "assay": "Inhibition of ErbB4 (unknown origin) at 100 nM using poly (4:1 Glu, Tyr) as substrate measured after 1 hr by ELISA", "in_short": "as §1"}, "[5]": {"target": "Receptor tyrosine-protein kinase erbB-2 (Homo sapiens) (UniProt P04626)", "sequence (P04626 whole entry)": "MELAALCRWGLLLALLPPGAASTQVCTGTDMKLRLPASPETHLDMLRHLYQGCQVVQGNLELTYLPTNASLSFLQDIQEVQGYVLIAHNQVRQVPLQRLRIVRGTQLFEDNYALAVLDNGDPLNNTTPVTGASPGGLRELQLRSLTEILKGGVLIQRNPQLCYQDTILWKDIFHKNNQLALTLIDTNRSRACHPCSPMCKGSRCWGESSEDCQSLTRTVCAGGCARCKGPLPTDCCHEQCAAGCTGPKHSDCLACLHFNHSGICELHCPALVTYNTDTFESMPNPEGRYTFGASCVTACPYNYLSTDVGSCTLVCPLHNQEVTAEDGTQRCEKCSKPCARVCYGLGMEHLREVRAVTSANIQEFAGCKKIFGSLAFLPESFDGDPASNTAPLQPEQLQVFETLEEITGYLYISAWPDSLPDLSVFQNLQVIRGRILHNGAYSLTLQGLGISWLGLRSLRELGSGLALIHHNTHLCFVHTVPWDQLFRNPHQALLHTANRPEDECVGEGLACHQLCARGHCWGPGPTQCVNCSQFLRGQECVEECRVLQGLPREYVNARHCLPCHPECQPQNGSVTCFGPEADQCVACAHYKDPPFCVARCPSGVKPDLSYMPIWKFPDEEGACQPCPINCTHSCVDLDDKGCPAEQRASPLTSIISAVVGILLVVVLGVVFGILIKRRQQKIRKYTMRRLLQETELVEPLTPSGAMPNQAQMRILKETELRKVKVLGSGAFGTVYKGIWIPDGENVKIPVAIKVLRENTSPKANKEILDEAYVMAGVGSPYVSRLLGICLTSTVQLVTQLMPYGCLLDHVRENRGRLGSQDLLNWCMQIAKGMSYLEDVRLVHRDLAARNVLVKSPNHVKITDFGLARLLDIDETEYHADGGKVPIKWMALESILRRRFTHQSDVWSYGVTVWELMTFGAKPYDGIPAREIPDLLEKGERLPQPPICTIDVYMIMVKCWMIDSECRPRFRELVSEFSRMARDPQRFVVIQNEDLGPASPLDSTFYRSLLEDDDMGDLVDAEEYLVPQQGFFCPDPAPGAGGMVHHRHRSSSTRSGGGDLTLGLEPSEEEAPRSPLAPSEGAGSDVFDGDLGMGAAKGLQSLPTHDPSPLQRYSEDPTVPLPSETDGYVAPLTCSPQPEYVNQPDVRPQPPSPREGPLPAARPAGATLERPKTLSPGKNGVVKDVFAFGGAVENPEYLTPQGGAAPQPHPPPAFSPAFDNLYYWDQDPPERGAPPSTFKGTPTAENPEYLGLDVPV", "assay": "Inhibition of ErbB2 (unknown origin) at 100 nM using poly (4:1 Glu, Tyr) as substrate measured after 1 hr by ELISA relative to control", "in_short": "as §1"}, "Homo sapiens": {"organism": "Homo sapiens", "assay": "Selectivity ratio of IC50 for EGFR (unknown origin) to IC50 for recombinant human full-length N-terminal His6-tagged BTK expressed in baculovirus infected Sf21insect cells"}, "[6]": {"target": "T1, Tyrosine-protein kinase BTK", "assay": "Inhibition of anti-IgM-induced BTK phosphorylation at Y223 residue in human Ramos cells at 5 nM preincubated for 1.5 hrs followed by anti-IgM stimulation and measured after 15 mins by Western blot analysis"}, "[7]": {"target": "T1, Tyrosine-protein kinase BTK", "assay": "Inhibition of anti-IgM-stimulated BTK activation in human Ramos cells assessed as reduction in PLCgamma2 phosphorylation at Y759 residue at 5 nM preincubated for 1.5 hrs followed by anti-IgM stimulation and measured after 15 mins by Western blot analysis", "type": "cell-based", "in_short": "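Ramos cells were serum-starved 2 h and treated with compound for 1.5 h. They were then stimulated with anti-IgM (2.5 μg mL–1) for 15 min. Cells were lysed by boiling 30 min in Tris-HCl pH 6.8/DTT/SDS buffer and analysed by western blot. Blots were probed for BTK, p-BTK (Tyr223), PLCγ2 and p-PLCγ2, with β-actin or α-tubulin as loading controls.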"}, "[8]": {"target": "Proto-oncogene tyrosine-protein kinase receptor Ret (Homo sapiens) (UniProt P07949)", "assay": "Inhibition of RET (unknown origin) at 100 nM using poly (4:1 Glu, Tyr) as substrate measured after 1 hr by ELISA relative to control", "in_short": "as §1"}, "Ramos": {"test_system": "Ramos", "assay": "Antiproliferative activity against human Ramos cells after 72 hrs by MTT assay", "type": "functional, cell-based", "in_short": "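Ramos Burkitt's lymphoma cells (RPMI-1640 with 10% FBS, 37 °C, 5% CO2) were seeded and grown 2 h, then exposed to a range of concentrations in PBS, each in triplicate, for 72 h. MTT was added for 4 h at 37 °C, followed by SDS lysis buffer, and absorbance was read at 570 nm. Inhibition rate = [1 – (A treated/A control)] × 100%. Values are means ± SD of at least two independent determinations.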"}}, "note": "Calls of active or inactive are those of the source. The rule behind the calls is not given here."}
{"smiles": "C=CC(=O)Nc1cccc(-n2c(=O)c(=O)n(C(C)C)c3cnc(Nc4ccc(N5CCN(C)CC5)cc4OC)nc32)c1", "values": [{"measurement": "inhibition", "setting": "[1]", "value": "Active"}, {"measurement": "IC50", "setting": "[2]", "value": 47.4, "unit": "nM"}, {"measurement": "inhibition", "setting": "[3]", "value": "< 35", "unit": "%"}, {"measurement": "inhibition", "setting": "[4]", "value": "Active"}, {"measurement": "inhibition", "setting": "[5]", "value": "< 35", "unit": "%"}, {"measurement": "Ratio IC50", "setting": "Homo sapiens", "value": 23}]}
{"smiles": "C=CC(=O)Nc1cccc(-n2c(=O)c(=O)n(C(C)C)c3cnc(Nc4ccc(OCCN(C)C)cc4OC)nc32)c1", "values": [{"measurement": "IC50", "setting": "[2]", "value": 31.9, "unit": "nM"}]}
{"smiles": "C=CC(=O)Nc1cccc(-n2c(=O)c(=O)n(C(C)C)c3cnc(Nc4ccc(N5CCN(C)CC5)c(C)c4)nc32)c1", "values": [{"measurement": "inhibition", "setting": "[6]", "value": "Active"}, {"measurement": "inhibition", "setting": "[1]", "value": "Active"}, {"measurement": "IC50", "setting": "[2]", "value": 1.9, "unit": "nM"}, {"measurement": "inhibition", "setting": "[3]", "value": "< 35", "unit": "%"}, {"measurement": "inhibition", "setting": "[7]", "value": "Active"}, {"measurement": "inhibition", "setting": "[4]", "value": "Active"}, {"measurement": "inhibition", "setting": "[8]", "value": "> 70", "unit": "%"}, {"measurement": "inhibition", "setting": "[5]", "value": "< 35", "unit": "%"}, {"measurement": "IC50", "setting": "Ramos", "value": 9370, "unit": "nM"}]}
{"smiles": "C=CC(=O)Nc1cccc(-n2c(=O)c(=O)n(C(C)C)c3cnc(Nc4ccc(N5CCC(N6CCN(C)CC6)CC5)cc4OC)nc32)c1", "values": [{"measurement": "IC50", "setting": "[2]", "value": 12.8, "unit": "nM"}]}
{"smiles": "C=CC(=O)Nc1cccc(-n2c(=O)c(=O)n(CCC)c3cnc(Nc4ccc(N5CCN(C)CC5)cc4OC)nc32)c1", "values": [{"measurement": "IC50", "setting": "[2]", "value": 21.8, "unit": "nM"}]}
{"smiles": "C=CC(=O)Nc1cccc(-n2c(=O)c(=O)[nH]c3cnc(Nc4ccc(N5CCN(C)CC5)cc4OC)nc32)c1", "values": [{"measurement": "inhibition", "setting": "[6]", "value": "inactive"}, {"measurement": "IC50", "setting": "[2]", "value": 5.4, "unit": "nM"}, {"measurement": "inhibition", "setting": "[7]", "value": "inactive"}, {"measurement": "IC50", "setting": "Ramos", "value": "> 100000", "unit": "nM"}]}
{"smiles": "C=CC(=O)N1CCC[C@@H](n2nc(-c3ccc(Oc4ccccc4)cc3)c3c(N)ncnc32)C1", "note": "[IBRUTINIB]", "values": [{"measurement": "IC50", "setting": "Ramos", "value": 6180, "unit": "nM"}]}
{"smiles": "C=CC(=O)Nc1cccc(-n2c(=O)c(=O)n(C(C)C)c3cnc(Nc4ccc(N(C)CCN(C)C)cc4OC)nc32)c1", "values": [{"measurement": "IC50", "setting": "[2]", "value": 20.8, "unit": "nM"}]}
{"smiles": "C=CC(=O)Nc1cccc(-n2c(=O)c(=O)n(C(C)C)c3cnc(Nc4ccc(N5CCN(C)CC5)c(OC)c4)nc32)c1", "values": [{"measurement": "inhibition", "setting": "[6]", "value": "Active"}, {"measurement": "inhibition", "setting": "[1]", "value": "Active"}, {"measurement": "IC50", "setting": "[2]", "value": 2.4, "unit": "nM"}, {"measurement": "inhibition", "setting": "[3]", "value": "< 35", "unit": "%"}, {"measurement": "inhibition", "setting": "[7]", "value": "Active"}, {"measurement": "inhibition", "setting": "[4]", "value": "Active"}, {"measurement": "inhibition", "setting": "[8]", "value": "> 70", "unit": "%"}, {"measurement": "inhibition", "setting": "[5]", "value": "< 35", "unit": "%"}, {"measurement": "IC50", "setting": "Ramos", "value": 10100, "unit": "nM"}]}
{"smiles": "C=CC(=O)Nc1cccc(-n2c(=O)c(=O)n(CC)c3cnc(Nc4ccc(N5CCN(C)CC5)cc4OC)nc32)c1", "values": [{"measurement": "IC50", "setting": "[2]", "value": 17.2, "unit": "nM"}]}
{"smiles": "C=CC(=O)Nc1cccc(-n2c(=O)c(=O)n(C)c3cnc(Nc4ccc(N5CCN(C)CC5)cc4OC)nc32)c1", "values": [{"measurement": "IC50", "setting": "[2]", "value": 237, "unit": "nM"}]}
